Type in all cases: cell-based
One assay relates to HepG2 cells. Put plainly: MTT cytotoxicity assay, HepG2. Particulars: Homo sapiens, HepG2, read-out: IC50 HepG2. Put shortly: (§1)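 Human lines were grown in RPMI 1640 with 10% FBS at 37 °C and 5% CO2; MCF-7 medium also had glutamine, HEPES and pyruvate. Log-phase cells were seeded, preincubated for 24 h, then treated for 72 h with DMSO-dissolved test compound at 0, 1.25, 2.5, 5, 10 or 20 μM. MTT (5 mg mL−1 stock) was added for 4 h, formazan was dissolved in DMSO and OD was read at 550 nm.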

Another assay deals with SKOV3 cells. The experiment in a line: MTT cytotoxicity assay, SKOV3. Particulars: Homo sapiens, SK-OV-3, read-out: IC50 SKOV3. The procedure, abridged:
as §1
In general terms: Formazan colour is commonly taken as a measure of viable cells.

The next assay deals with HeLa cells. Put plainly: MTT cytotoxicity assay, HeLa. To be noted: Homo sapiens, read-out: IC50 Hela. Put shortly: as §1

One may read the IC50 as the concentration needed to halve the response being measured. Take `CC(=O)O[C@H]1C(=O)[C@@]2(C)[C@H]([C@H](OC(=O)c3ccccc3)[C@]3(O)C[C@H](OC(=O)[C@H](O)[C@@H](NC(=O)c4ccccc4)c4ccccc4)C(C)=C1C3(C)C)[C@]1(OC(C)=O)CO[C@@H]1C[C@@H]2O` [Paclitaxel]: the IC50 in the assay on HepG2 cells was 1.5 nM; in the assay with SKOV3 cells, 3.8 nM; in the assay with HeLa cells, 3 nM.

These data come from publication PMC9076386 (RSC Advances, 2019).
